In brackets after ≈: the same amount, converted by molar mass.
Assays:
Aromatase = target: T1, Aromatase (Homo sapiens, UniProt P11511); experiment: Inhibition of CYP19 (unknown origin) using O-benzyl fluorescein benzyl ester substrate preincubated for 10 mins by fluorimetric analysis relative to control
T1 sequence (P11511 whole entry): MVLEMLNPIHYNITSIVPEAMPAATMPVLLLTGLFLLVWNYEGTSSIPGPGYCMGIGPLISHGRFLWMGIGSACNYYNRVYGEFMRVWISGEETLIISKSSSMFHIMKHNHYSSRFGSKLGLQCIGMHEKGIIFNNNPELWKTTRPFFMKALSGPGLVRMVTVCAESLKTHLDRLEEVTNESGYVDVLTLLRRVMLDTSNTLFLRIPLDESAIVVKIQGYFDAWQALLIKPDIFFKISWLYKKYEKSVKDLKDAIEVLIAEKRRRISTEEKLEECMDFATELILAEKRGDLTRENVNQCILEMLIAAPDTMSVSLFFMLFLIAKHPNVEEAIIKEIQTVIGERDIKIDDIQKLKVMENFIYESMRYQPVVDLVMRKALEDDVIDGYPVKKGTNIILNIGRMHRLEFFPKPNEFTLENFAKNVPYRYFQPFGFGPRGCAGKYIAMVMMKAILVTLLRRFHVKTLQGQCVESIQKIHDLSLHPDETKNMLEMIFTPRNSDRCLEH
In short: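 CYP19 was assayed with dibenzylfluorescein (DBF) as substrate. DBF is dealkylated by the enzyme and hydrolysed to fluorescein. Cofactor mix was 50 mM phosphate buffer pH 7.4 with an NADPH-generating system (NADP⁺, glucose-6-phosphate, MgCl₂, glucose-6-phosphate dehydrogenase). This mix was preincubated 10 min at 37 °C. Enzyme/substrate mixture (16 pmol/mL CYP19 stock, 0.2 mM DBF stock) and test sample were then added.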

Vero = experiment: Cytotoxicity against african green monkey Vero cells after 4 days by green fluorescent protein detection method; type: cell-based; conditions: Chlorocebus sabaeus, 96 h
[1] = Selectivity index, ratio of IC50 for african green monkey Vero cells to IC50 for CYP19 (unknown origin)
In short: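 Selectivity index was calculated as the IC₅₀ in GFP-Vero cells (4-day fluorescence assay) divided by the IC₅₀ in the DBF-based CYP19 fluorescence assay.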

[2] = Solubility of the compound in phosphate buffer at pH 7.4 medium; type: physicochemical

Compound	IC50 (Aromatase) [µM]	solubility [2]	IC50 (Vero) [µg/mL]	Ratio IC50 [1]
COc1cc2c(cc1OC)CN(S(=O)(=O)c1ccc(-n3cc(COc4ccccc4C(C)=O)nn3)cc1)CC2	> 12.5			
COc1cc2c(cc1OC)CN(S(=O)(=O)c1cccc(-n3cc(COc4cc(=O)oc5ccccc45)nn3)c1)CC2	1.8		86.3 (≈ 150 µM)	48
Cc1c2ccncc2c(C)c2c1[nH]c1ccccc12 [ELLIPTECINE]			1.94 (≈ 7.88 µM)	
COc1cc2c(cc1OC)CN(S(=O)(=O)c1ccc(-n3cc(COc4ccc([N+](=O)[O-])cc4)nn3)cc1)CC2	> 12.5		> 50	
O=c1cc(OCc2cn(-c3ccc(S(=O)(=O)N4CCc5ccccc5C4)cc3)nn2)c2ccccc2o1	> 12.5			
COc1cc2c(cc1OC)CN(S(=O)(=O)c1ccc(-n3cc(COc4ccccc4C)nn3)cc1)CC2	> 12.5		> 50	
O=c1cc(OCc2cn(-c3cccc(S(=O)(=O)N4CCc5ccccc5C4)c3)nn2)c2ccccc2o1	> 12.5		> 50	
COC(=O)c1ccccc1OCc1cn(-c2ccc(S(=O)(=O)N3CCc4cc(OC)c(OC)cc4C3)cc2)nn1	> 12.5			
COc1cc2c(cc1OC)CN(S(=O)(=O)c1cccc(-n3cc(COc4ccc5ccc(=O)oc5c4)nn3)c1)CC2	0.2		> 50	>435.09
O=c1ccc2ccc(OCc3cn(-c4cccc(S(=O)(=O)N5CCc6ccccc6C5)c4)nn3)cc2o1		Insoluble	91.5 (≈ 178 µM)	
COc1cc2c(cc1OC)CN(S(=O)(=O)c1ccc(-n3cc(COc4cc(C=O)ccc4OC)nn3)cc1)CC2	> 12.5		> 50	
CC(=O)c1ccccc1OCc1cn(-c2ccc(S(=O)(=O)N3CCc4ccccc4C3)cc2)nn1	> 12.5		> 50	

More lines, main results first:

IC50 (Aromatase) [µM]	solubility [2]	Compound	IC50 (Vero) [µg/mL]	Ratio IC50 [1]
7.9		O=Cc1ccc(OCc2cn(-c3ccc(S(=O)(=O)NCCc4ccccc4)cc3)nn2)cc1	> 50	>13.68
> 12.5		O=S(=O)(NCCc1ccccc1)c1ccc(-n2cc(-c3ccccc3)nn2)cc1	> 50	
4.6		COc1ccc(CCNS(=O)(=O)c2ccc(-n3cc(-c4ccccc4)nn3)cc2)cc1OC	> 50	>23.4
1.8		O=c1cc(OCc2cn(-c3ccc(S(=O)(=O)NCCc4ccccc4)cc3)nn2)c2ccccc2o1	> 50	>55.27
2.7		COc1ccc(CCNS(=O)(=O)c2ccc(-n3cc(COc4ccc([N+](=O)[O-])cc4)nn3)cc2)cc1OC	> 50	>34.32
> 12.5		O=c1ccc2ccc(OCc3cn(-c4ccc(S(=O)(=O)NCCc5ccccc5)cc4)nn3)cc2o1	> 50	
3.4		Cc1ccccc1OCc1cn(-c2ccc(S(=O)(=O)NCCc3ccccc3)cc2)nn1	> 50	>32.79
3.4		O=S(=O)(NCCc1ccccc1)c1ccc(-n2cc(COc3cccc4ccccc34)nn2)cc1	> 50	>30.35
9.4		O=S(=O)(NCCc1ccccc1)c1ccc(-n2cc(COc3ccccc3)nn2)cc1	> 50	>12.24
8		Cc1ccc(OCc2cn(-c3ccc(S(=O)(=O)NCCc4ccccc4)cc3)nn2)cc1	> 50	>13.93
1.3		O=S(=O)(NCCc1ccccc1)c1ccc(-n2cc(COc3ccc4ccccc4c3)nn2)cc1	> 50	>79.37
2.9		O=[N+]([O-])c1ccc(OCc2cn(-c3ccc(S(=O)(=O)NCCc4ccccc4)cc3)nn2)cc1	> 50	>35.96

Source: ChEMBL document CHEMBL3588765, “Synthesis and molecular docking of 1,2,3-triazole-based sulfonamides as aromatase inhibitors” (Bioorg Med Chem, 2015)
